Results: paper PMC12199099 (British Journal of Clinical Pharmacology, 2025)
Values joined by “and” are separate entries in the source; they are usually repeats but may differ in a detail not shown here. Equal values may be shown once.

How the values were obtained:
R/R CLL/SLL = assay: Exposure-efficacy; type: in vivo, human; details: for relationship between exposures and efficacy endpoints (BOR and SPD): Chinese patients with R/R CLL/SLL (n = 60), 100 mg BID
Outline: (§1)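 Chinese pivotal phase 1/2 study (MCL n = 34; CLL n = 60). Per-patient acalabrutinib, ACP-5862 and total active moiety AUC_24h,ss and C_max,ss were taken from pop-PK post hoc estimates. Total active moiety was adjusted for BTK potency and protein binding. Best overall response was assessed by an independent review committee: CR/PR/SD/PD for MCL, PR/PRL/SD for CLL/SLL. SPD change from baseline was also scored. Analysis was graphical plus logistic regression.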

[1] = system: breast cancer‐resistance protein (BCRP); details: cited from earlier work
[2] = type: in vivo, human; details: noncompartmental analysis, patients with intensive PK sampling
BTK [3] = details: 100 mg BID, clinical pharmacodynamic data; cited from earlier work
[4] = humans, cited from earlier work
[5] = cited from earlier work
Exposure-safety = type: in vivo, human
Outline: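 Pooled seven studies (six global plus China; n = 476). Endpoints were incidence of grade ≥2 AEs, grade ≥3 AEs, and grade ≥2 AEs of clinical interest occurring in ≥5% of patients (MedDRA v21.1). Post hoc pop-PK steady-state exposures (acalabrutinib AUC_24h,ss primary) were related to AE incidence by graphical plots and logistic regression with 95% CI. Analysis was run for the global and Chinese populations.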

[6] = cited from earlier work; remark: listed apart in the source
R/R MCL = assay: Exposure-efficacy; type: in vivo, human; details: for relationship between exposures and efficacy endpoints (BOR and SPD): Chinese patients with R/R MCL (n = 34), 100 mg BID
Outline: as §1

[7] = Population pharmacokinetic; type: in vivo, human; details: for geometric mean AUC24h,ss higher in Chinese patients than in White patients / geometric mean C max,ss higher in Chinese patients than in White patients: 100 mg BID, empirical Bayes estimates, Chinese n = 105, White n = 512
Outline: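 Pooled plasma acalabrutinib/ACP-5862 data from 14 trials, with China study intensive and sparse schedules, were fitted to the existing model. Parent: two-compartment, five transit compartments. Metabolite: two-compartment, formation fixed at 0.4 CL/F. BOV was on MTT and F1; BSV on clearances and volumes. Race (East Asian vs non-East Asian), PPI, ECOG and health status were tested as proportional shifts. Estimation used NONMEM SAEM/IMP, with BLQ handled by M3.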

CYP3A enzymes = details: cited from earlier work
[8] = at a 400 mg daily dose; cited from earlier work
[9] = radio-labelled dose, humans; cited from earlier work
[10] = used for total active concentration; cited from earlier work
BTK [11] = details: cited from earlier work
[12] = Chinese R/R CLL/SLL, n = 60, 100 mg BID
[13] = Chinese R/R MCL, n = 34, 100 mg BID

For CC#CC(=O)N1CCC[C@H]1c1nc(-c2ccc(C(=O)Nc3ccccn3)cc2)c2c(N)nccn12 [acalabrutinib], the “best overall response PR, number of patients” value (R/R CLL/SLL; [12]) was 50, the “best overall response PRL, number of patients” value (R/R CLL/SLL; [12]) was 2 and the “best overall response SD, number of patients” value (R/R CLL/SLL; [12]) was 6. The “relationship between exposures and efficacy endpoints (BOR and SPD)” value (R/R CLL/SLL) was “flat relationships”, the BCRP substrate status [1] was “substrate” and the “AUC higher in Chinese participants than in White patients” value [2] was 48%. The “BTK occupancy over 24 h” value (BTK [3]) was “maximal”, the “median time to peak plasma concentration (T max)” value ([4]; after oral administration) was 0.75 h and the absolute bioavailability [4] was 25%. For the same compound, the “mean steady‐state volume of distribution (Vss)” value [4] was “approximately 34 L”, the “mean terminal half‐life” value [4] was 1.4 h and the “incidence of atrial fibrillation and haemorrhage compared with ibrutinib” value [5] was “lower incidence”. The “relationship of acalabrutinib AUC24h,ss with grade ≥2 or ≥3 adverse events” value (Exposure-safety; both Chinese patients and the overall population, 100–400 mg daily doses) was “flat relationship”, the “relationship between acalabrutinib AUC24h,ss and grade ≥3 AEs” value (Exposure-safety; overall population, 100 mg BID) was “flat relationship” and the “relationship between acalabrutinib AUC24h,ss and grade ≥2 and grade ≥3 AEs” value (Exposure-safety; overall population, logistic regression, daily doses 100 to 400 mg) was “no statistically significant relationship”. The “solubility, pH dependence” value [6] was “solubility decreasing with increasing pH”, the “best overall response CR, number of patients” value (R/R MCL; [13]) was 12 and the “best overall response PD, number of patients” value (R/R MCL; [13]) was 4. The “best overall response PR, number of patients” value (R/R MCL; [13]) was 16, the “best overall response SD, number of patients” value (R/R MCL; [13]) was 1 and the “relationship between exposures and efficacy endpoints (BOR and SPD)” value (R/R MCL) was “flat relationships”. For the same compound, the “geometric mean AUC24h,ss higher in Chinese patients than in White patients” value [7] was 28%, the “geometric mean C max,ss higher in Chinese patients than in White patients” value [7] was 28% and the “CL/F higher in healthy participants than in patients with B‐cell malignancies” value ([7]; covariate analysis) was 64.5%. The “Vp/F lower in healthy participants than in patients with B‐cell malignancies” value ([7]; covariate analysis) was 42.4%, the “decrease in CL/F, ECOG performance status ≥2 compared with ECOG ≤1” value ([7]; covariate analysis) was 12.8% and the “reduction of F1 by PPIs” value ([7]; covariate analysis) was 30.7%. The “CL/F, apparent clearance of parent drug, estimate (RSE %)” value ([7]; final model fixed effect) was 130.3 (0.4) L/h, the “Ka, first‐order absorption rate constant, estimate (RSE %)” value ([7]; final model fixed effect) was 1.4 (6.6) h^−1 and the “MTT, mean transit time, estimate (RSE %)” value ([7]; final model fixed effect) was 0.4 (5) h. For the same compound, the “Q/F, apparent intercompartmental clearance for parent drug, estimate (RSE %)” value ([7]; final model fixed effect) was 19.5 (1.3) L/h, the “Vc/F, apparent volume of the central compartment for parent drug, estimate (RSE %)” value ([7]; final model fixed effect) was 28.8 (4.5) L and the “Vp/F, apparent volume of the peripheral compartment for parent drug, estimate (RSE %)” value ([7]; final model fixed effect) was 105.6 (0.7) L. For the same compound, the “F higher in East Asian compared with non‐East Asian individuals” value ([7]; race covariate) was 23% and ~ 23%, the “Vp/F lower in East Asian compared with non‐East Asian individuals” value ([7]; race covariate) was 38% and the “BOV F1, between‐occasion variability, estimate (RSE %)” value ([7]; random effect) was 52.9 (1.7). For the same compound, the “BOV MTT, between‐occasion variability, estimate (RSE %)” value ([7]; random effect) was 125 (2.2) h, the “BSV CL/F, between‐subject variability, estimate (RSE %)” value ([7]; random effect) was 23.2 (5.6) L/h and the “BSV Vc/F, estimate (RSE %)” value ([7]; random effect) was 306 (6.3) L. For the same compound, the “BSV Vp/F, estimate (RSE %)” value ([7]; random effect) was 35.9 (6.9) L, the “CL/F_ECOG2+, covariate effect of ECOG on CL/F, estimate (RSE %)” value ([7]; relative change (1 + estimate)) was −0.128 (43.9) and the “CL/F_HEALTHGP, covariate effect of healthy individuals on CL/F, estimate (RSE %)” value ([7]; relative change (1 + estimate)) was 0.645 (17.1). For the same compound, the “Vp/F_HEALTHGP, covariate effect of healthy individuals on Vp/F, estimate (RSE %)” value ([7]; relative change (1 + estimate)) was −0.424 (5.9), the “metabolism by CYP3A enzymes into ACP‐5862” value (CYP3A enzymes) was “predominantly metabolized” and the maximum tolerated dose [8] was “not observed”. For the same compound, the “dose excreted as unchanged acalabrutinib in urine and faeces” value [9] was “less than 2%”, the “dose recovered in the faeces” value [9] was 84% and the “dose recovered in the urine” value [9] was 12%.

In the case of CC#CC(=O)NCCCC(=O)c1nc(-c2ccc(C(=O)Nc3ccccn3)cc2)c2c(N)nccn12 [ACP‐5862], the “free fraction (fu)” value [10] is listed as 0.013, the “relationship between exposures and efficacy endpoints (BOR and SPD)” value (R/R CLL/SLL) is listed as “flat relationships” and the “mean terminal half‐life” value [4] is listed as 6.6 h. For the same compound, the “relationship between exposures and efficacy endpoints (BOR and SPD)” value (R/R MCL) was “flat relationships”, the “geometric mean AUC24h,ss higher in Chinese patients than in White patients” value [7] was 28% and the “geometric mean C max,ss higher in Chinese patients than in White patients” value [7] was 28%. For the same compound, the “CLM/F, apparent clearance of metabolite, estimate (RSE %)” value ([7]; final model fixed effect) was 21.5 (0.6) L/h, the “QM/F, apparent intercompartmental clearance for metabolite, estimate (RSE %)” value ([7]; final model fixed effect) was 21.1 (2.9) L/h and the “VcM/F, apparent volume of the central compartment for metabolite, estimate (RSE %)” value ([7]; final model fixed effect) was 24.3 (1.7) L. The “VpM/F, apparent volume of the peripheral compartment for metabolite, estimate (RSE %)” value ([7]; final model fixed effect) was 90.9 (1.3) L, the “BSV CLM/F, estimate (RSE %)” value ([7]; random effect) was 13.2 (18.7) L/h and the “BSV QM/F, estimate (RSE %)” value ([7]; random effect) was 62.4 (13.8) L/h. The “BSV VcM/F, estimate (RSE %)” value ([7]; random effect) was 37.4 (13.7) L, the “BSV VpM/F, estimate (RSE %)” value ([7]; random effect) was 29.3 (18.8) L and the “potency for BTK inhibition compared with acalabrutinib” value (BTK [11]) was “approximately 0.5 fold”.
